How the values were obtained:
OVCAR-8 = assay: Growth inhibition of human OVCAR8 cells; assay type: functional
SF-295 [1] = assay: Cytotoxicity against human SF295 cells after 44 hrs by MTT assay; assay type: functional, cell-based; settings: SF-295, 44 h
How it was run: (§1)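 SF-295 cells cultured in RPMI 1640 and A549 cells in F-12, each with 10% FBS, penicillin–streptomycin, amphotericin B and L-glutamine, at 37 °C in 5% CO2. Cells were grown to 60% confluency, then treated for 44 h. Medium was replaced with medium containing 0.06 mg/mL MTT (phenol red-free RPMI for SF-295) for 4 h. Acid/Triton/isopropanol stop solution was added, plates incubated overnight at 37 °C, OD read at 540 and 650 nm, and EC50 calculated.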

A549 [2] = assay: Cytotoxicity against human A549 cells after 44 hrs by MTT assay; assay type: functional, cell-based; settings: A549, 44 h; how it was run: as §1
UACC-62 = assay: Growth inhibition of human UACC62 cells; assay type: functional; settings: for CC50: read-out: pLC50 (the source's name) (converted); for TGI: read-out: pTGI (converted)
SK-MEL-2 = assay: Growth inhibition of human SK-MEL-2 cells; assay type: functional; settings: for TGI: read-out: pTGI (converted)
SNB-75 = assay: Growth inhibition of human SNB75 cells; assay type: functional; settings: for TGI: read-out: pTGI (converted)
SF-295 [3] = assay: Growth inhibition of human SF295 cells; assay type: functional; settings: for TGI: read-out: pTGI (converted)
SF-268 = assay: Growth inhibition of human SF268 cells; assay type: functional; settings: for TGI: read-out: pTGI (converted)
HT-29 = assay: Growth inhibition of human HT-29 cells; assay type: functional; settings: for TGI: read-out: pTGI (converted)
NCI-H460 = assay: Growth inhibition of human NCI-H460 cells; assay type: functional; settings: for TGI: read-out: pTGI (converted)
NCI-H23 = assay: Growth inhibition of human NCI-H23 cells; assay type: functional; settings: for TGI: read-out: pTGI (converted)
MOLT-4 = assay: Growth inhibition of human MOLT4 cells; assay type: functional; settings: for TGI: read-out: pTGI (converted)
K562 = assay: Growth inhibition of human K562 cells; assay type: functional; settings: for CC50: read-out: pLC50 (the source's name) (converted); for TGI: read-out: pTGI (converted)
IGROV-1 = assay: Growth inhibition of human IGROV1 cells; assay type: functional; settings: for TGI: read-out: pTGI (converted)
OVCAR-3 = assay: Growth inhibition of human OVCAR-3 cells; assay type: functional; settings: for TGI: read-out: pTGI (converted)
OVCAR-5 = assay: Growth inhibition of human OVCAR5 cells; assay type: functional; settings: for TGI: read-out: pTGI (converted)
MDA-MB-435 = assay: Growth inhibition of human MDA-MB-435 cells; assay type: functional; settings: for TGI: read-out: pTGI (converted)
A549 [4] = assay: Selectivity index, ratio of EC50 for human A549 cells to EC50 for SF295 cells; assay type: functional
How it was run: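 SF-295 cells were kept in RPMI 1640 and A549 in F-12, each with 10% FBS, pen-strep, amphotericin B and L-glutamine, at 37 °C and 5% CO2. Cells at 60% confluency were dosed for 44 h, then given 0.06 mg/mL MTT for 4 h (SF-295 in phenol-red-free RPMI). Acid/Triton/isopropanol stop was added overnight at 37 °C, and OD read at 540/650 nm. EC50 ratio is A549 over SF-295.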

SK-MEL-28 = assay: Growth inhibition of human SK-MEL-28 cells; assay type: functional
SW-620 = assay: Growth inhibition of human SW620 cells; assay type: functional
[5] = Growth inhibition of human Hs 578T cells; assay type: functional
[6] = read-out: pLC50 (the source's name) (converted)

COc1cc(CCc2cc(O)c(C/C=C(\C)CC/C=C(\C)CO)c(O)c2)cc2c1O[C@]1(C)CC[C@@H](O)C(C)(C)[C@H]1C2
GI50 (OVCAR-8): 8.32 µM | CC50 (OVCAR-8; [6]): > 100 µM | TGI (OVCAR-8; read-out: pTGI (converted)): 64.6 µM | EC50 (SF-295 [1]): > 10 µM | EC50 (A549 [2]): > 10 µM | GI50 (UACC-62): 4.79 µM | CC50 (UACC-62): 81.3 µM | TGI (UACC-62): 20.9 µM | GI50 (SK-MEL-2): 3.89 µM | LC50 (SK-MEL-2): 75.9 µM | TGI (SK-MEL-2): 17.4 µM | GI50 (SNB-75): 1.7 µM | LC50 (SNB-75): > 100 µM | TGI (SNB-75): 10.7 µM | GI50 (SF-295 [3]): 2.51 µM | LC50 (SF-295 [3]): 45.7 µM | TGI (SF-295 [3]): 10 µM | GI50 (SF-268): 6.03 µM | LC50 (SF-268): 87.1 µM | TGI (SF-268): 25.7 µM | GI50 (HT-29): 7.94 µM | LC50 (50% lethal concentration) (HT-29): 87.1 µM | TGI (HT-29): 26.3 µM | GI50 (NCI-H460): 3.31 µM | LC50 (NCI-H460): 38.9 µM | TGI (NCI-H460): 10.7 µM | GI50 (NCI-H23): 6.92 µM | LC50 (NCI-H23): 85.1 µM | TGI (NCI-H23): 25.7 µM | GI50 (MOLT-4): 1.7 µM | LC50 (MOLT-4): 97.7 µM | TGI (MOLT-4): 7.59 µM | GI50 (K562): 3.09 µM | CC50 (K562): 64.6 µM | TGI (K562): 12.9 µM | GI50 (IGROV-1): 4.9 µM | LC50 (IGROV-1): > 100 µM | TGI (IGROV-1): 26.3 µM | GI50 (OVCAR-3): 11.5 µM | LC50 (50% lethal concentration) (OVCAR-3): > 100 µM | TGI (OVCAR-3): 33.1 µM | GI50 (OVCAR-5): 20.9 µM | LC50 (lethal concentration, 50% cell kill) (OVCAR-5): > 100 µM | TGI (OVCAR-5): 66.1 µM | GI50 (MDA-MB-435): 6.31 µM | LC50 (MDA-MB-435): > 100 µM | TGI (MDA-MB-435): 32.4 µM

COc1cc(/C=C/c2cc(O)c(CCC(C)C)c(O)c2)cc2c1O[C@]1(C)CC[C@@H](O)C(C)(C)[C@H]1C2
Ratio EC50 (A549 [4]): 10 | EC50 (SF-295 [1]): 0.4 µM | EC50 (A549 [2]): 4.2 µM | GI50 (UACC-62): 0.195 µM | CC50 (UACC-62): 32.4 µM | TGI (UACC-62): 7.08 µM | GI50 (SK-MEL-28): 0.123 µM | CC50 (SK-MEL-28; [6]): 37.2 µM | TGI (SK-MEL-28; read-out: pTGI (converted)): 11.2 µM | GI50 (SK-MEL-2): 4.47 µM | TGI (SK-MEL-2): 33.1 µM | GI50 (SNB-75): 0.0603 µM | LC50 (SNB-75): 39.8 µM | TGI (SNB-75): 11.2 µM | GI50 (SF-295 [3]): 0.0331 µM | LC50 (SF-295 [3]): 66.1 µM | TGI (SF-295 [3]): 1.35 µM | GI50 (SF-268): 0.214 µM | LC50 (SF-268): 39.8 µM | TGI (SF-268): 11.5 µM | GI50 (SW-620): 0.214 µM | CC50 (SW-620; [6]): 14.8 µM | TGI (SW-620; read-out: pTGI (converted)): 2.34 µM | GI50 (HT-29): 0.813 µM | LC50 (50% lethal concentration) (HT-29): 97.7 µM | TGI (HT-29): 4.47 µM | GI50 (NCI-H460): 0.0661 µM | LC50 (NCI-H460): 51.3 µM | TGI (NCI-H460): 1.78 µM | GI50 (NCI-H23): 1.29 µM | LC50 (NCI-H23): 81.3 µM | TGI (NCI-H23): 19.5 µM | GI50 (MOLT-4): 0.0457 µM | LC50 (MOLT-4): > 100 µM | TGI (MOLT-4): 18.6 µM | GI50 (K562): 1.17 µM | CC50 (K562): > 100 µM | TGI (K562): > 100 µM | GI50 (IGROV-1): 0.513 µM | LC50 (IGROV-1): > 100 µM | TGI (IGROV-1): 46.8 µM | GI50 (OVCAR-3): 0.417 µM | LC50 (50% lethal concentration) (OVCAR-3): 56.2 µM | TGI (OVCAR-3): 14.1 µM | GI50 (OVCAR-5): 10.7 µM | LC50 (lethal concentration, 50% cell kill) (OVCAR-5): 69.2 µM | TGI (OVCAR-5): 26.9 µM | GI50 [5]: 0.0309 µM | CC50 [5, 6]: > 100 µM | TGI ([5]; read-out: pTGI (converted)): 0.166 µM | GI50 (MDA-MB-435): 0.501 µM | LC50 (MDA-MB-435): > 100 µM | TGI (MDA-MB-435): 24 µM

Source: ChEMBL document CHEMBL1156920, “Structural analogues of schweinfurthin F: probing the steric, electronic, and hydrophobic properties of the D-ring substructure” (Bioorg Med Chem, 2010)
